Assays:
[1] = tested on: FME; assay: Aerobic cytotoxicity against human melanoma FME cells in a growth inhibition microassay; type: functional
In short: (§1)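 Cells kept as log-phase monolayers in antibiotic-free Alpha MEM with 10% heat-inactivated FCS. Per well: 200 AA8, 300 UV4, 50 EMT6 or 1000 FME cells. Drug added 24 h after seeding and removed after 18 h. Cell mass (protein, methylene blue absorbance) read 72–78 h after washout. IC50 = concentration giving 50% of the mean of eight controls on the same plate.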

[2] = tested on: EMT6; assay: Aerobic cytotoxicity against murine mammary carcinoma EMT6 cells in a growth inhibition microassay; type: functional, Mus musculus; in short: as §1
[3] = Ratio of mean intracellular to extracellular compound concentration determined under hypoxic conditions 30 mins after exposure to compound at C1.6 concentration; type: functional, cell-based
In short: (§2)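 AA8 suspension (10⁷ cells) made hypoxic with 5% CO₂ in N₂, exposed 30 min at 37 °C to drug at the C1.6. Supernatant and lysed pellet extracted in MeCN. Assayed by C18 HPLC (formate pH 4.5/MeCN gradient, 320 nm), corrected for spiked recoveries. Intracellular level from 11.6 µL cell water/10⁷ cells, with [¹⁴C]sucrose and ³H₂O spaces. Result expressed as Ci/Ce.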

[4] = tested on: CHO-AA8; assay: Average intracellular compound concentration where the hypoxia sensitizer enhancement ratio (SER)=1.6; type: functional, Cricetulus griseus
In short: (§3)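 Hypoxic stirred AA8 suspensions (10⁷ cells) incubated 30 min at the C1.6 concentration. Cells and supernatant separated by centrifugation and extracted into MeCN. Drug measured by C18 HPLC with formate pH 4.5/MeCN gradient, absorbance 320 nm. Values corrected for recovery using spiked medium or lysed pellets. Mean intracellular concentration calculated assuming 11.6 µL cell water and 1.1 µL pellet extracellular water per 10⁷ cells.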

[5] = (§4) In vitro therapeutic index (aerobic IC50 / hypoxic C1.6); type: functional
In short: (§5)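 Hypoxic C1.6: stirred AA8 gassed with 5% CO₂/N₂ 60 min, drug 30 min, ⁶⁰Co irradiation at 37 °C (~2 Gy/min). D10 from linear-quadratic fit; concentration giving SER 1.6 interpolated. Index = IC50/C1.6.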

[6] = tested on: UV4; assay: Aerobic cytotoxicity against UV4 cells in a growth inhibition microassay; type: functional, Cricetulus griseus; in short: as §1
[7] = tested on: CHO-AA8; assay: Average intracellular compound concentration where the sensitizer enhancement ratio (SER)=1.6 under hypoxia; type: functional, Cricetulus griseus; in short: as §3
[8] = tested on: CHO-AA8; assay: Compound concentration required to reduce cell survival to 10% of control values under hypoxic condition.; type: cell-based, Cricetulus griseus; conditions: chinese hamster
In short: (§6)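 Chinese hamster AA8 cells at plateau phase, 10⁶/mL, in magnetically stirred 10-mL suspensions. Gassed continuously with 5% CO₂ in N₂ (hypoxic) or in air (aerobic); cells and drug preequilibrated under the gas for 60 min. Clonogenic plating efficiency read every 0.5–1 h for up to 8 h at several drug concentrations. Concentration × time for 10% survival (CT10) estimated at each concentration.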

[9] = The ratio of aerobic CT10 to hypoxic CT10.; type: functional
In short: (§7)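 Clonogenic assay on stirred plateau-phase AA8 suspensions (10⁶/mL), gassed with 5% CO₂ in air or in N₂ after 60 min preequilibration. Survival sampled every 0.5–1 h up to 8 h at several drug concentrations. CT10 taken at each concentration. Interpolated aerobic CT10 divided by hypoxic CT10 at the same time; ranges cover 1–8 h exposure.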

[10] = tested on: CHO-AA8; assay: Compound concentration at which sensitizer enhancement ratio =1.6 under hypoxia.; type: functional, Cricetulus griseus
In short: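 Stirred AA8 suspensions gassed 60 min with 5% CO2 in N2. Drug added 30 min before ⁶⁰Co irradiation at 37 °C (ca. 2 Gy/min, typically 6 Gy steps). Clonogenic survival taken against unirradiated cells from the same culture. Linear-quadratic fit gives D10; SER = D10 without/with drug, determined over a range of concentrations to estimate C1.6. Only concentrations with minimal drug toxicity during irradiation were used.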

[11] = Partition coefficient (logP); type: physicochemical; conditions: octanol/water
In short: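 log P octanol computed with CLOGP rather than measured.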

[12] = tested on: CHO-AA8; assay: Concentration required to reduce AA8 cell numbers to 50% of controls in a growth inhibition microassay; type: functional, cell-based; conditions: Cricetulus griseus; in short: as §1
[13] = Ratio of mean intracellular to extracellular compound concentration determined under hypoxic condition.; type: functional, cell-based; in short: as §2
[14] = tested on: CHO-AA8; assay: Average intracellular compound concentration when the hypoxic SER=1.6.; type: functional, Cricetulus griseus; in short: as §3
[15] = tested on: CHO-AA8; assay: (§8) Compound concentration required to reduce cell survival to 10% of control values under hypoxic condition; type: cell-based, Cricetulus griseus; conditions: chinese hamster; in short: as §6
[16] = as §4; type: cell-based, Cricetulus griseus; conditions: chinese hamster, CHO-AA8 cells; read-out: TI; in short: as §5
[17] = The ratio of aerobic CT10 to hypoxic CT10; type: functional; in short: as §7
[18] = tested on: CHO-AA8; assay: as §8; type: functional, Cricetulus griseus
In short: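 Plateau-phase AA8 cells (10⁶/mL) in magnetically stirred 10-mL cultures, gassed continuously with N2 plus 5% CO2. Cells and drug pre-equilibrated 60 min. Clonogenic plating every 0.5–1 h for up to 8 h at several concentrations. CT10 (concentration × time for 10% survival) estimated at each concentration.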

[19] = tested on: CHO-AA8; assay: Average intracellular compound concentration when the hypoxic SER=1.6; type: functional, Cricetulus griseus; in short: as §3
[20] = tested on: CHO-AA8; assay: as §4; type: functional, Cricetulus griseus
In short: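 C1.6 is the concentration giving SER 1.6 in hypoxic stirred AA8 suspensions exposed to drug for 30 min before ⁶⁰Co irradiation at 37 °C.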

SMILES	Hypersensitivity factor [1]	Hypersensitivity factor [2]	Uptake ratio [3]	C1.6 [4] [mM]	TI [5]	Hypersensitivity factor [6]	C1.6 [7] [mM]	CT10 [8] [mM-hr]	Ratio [9]	C1.6 [10] [mM]	logP [11]	IC50 [12] [mM]	Uptake ratio [13]	C1.6 [14] [mM]	CT10 [15] [mM-hr]	selectivity ratio [16]	Ratio [17]	CT10 [18] [mM-hr]	C1.6 [19] [mM]	TI [20]
COCC(O)Cn1ccnc1[N+](=O)[O-] (centres undefined) [MISONIDAZOLE]	1.9	3.6	0.9	0.4	28	1.4	0.43	8.3	25	–	–	–	–	–	–	–	–	–	–	–
Cc1ncc([N+](=O)[O-])n1CCNC(=O)CCCCn1ccnc1[N+](=O)[O-]	3.5	1.7	–	–	–	1.2	–	–	> 7	0.93	-0.79	3.8	0.52	0.48	6	4	–	–	–	–
Cc1ncc([N+](=O)[O-])n1CCO [METRONIDAZOLE]	1	1	1.3	17.3	–	1	13.3	–	–	–	–	23	–	–	100	1.7	5	–	–	–
Cc1ncc([N+](=O)[O-])n1CCNC(=O)CCCn1ccnc1[N+](=O)[O-]	4.6	1.3	–	–	–	1.4	–	–	8	0.63	-1.28	7.2	0.33	0.21	0.37	11	–	–	–	–
Cc1ncc([N+](=O)[O-])n1CCNC(=O)CCCCCn1ccnc1[N+](=O)[O-]	–	–	–	–	–	–	–	–	> 17	0.65	-0.22	–	0.55	0.36	–	1.2	–	1.5	–	–
Cc1ncc([N+](=O)[O-])n1CCNC(=O)Cn1c([N+](=O)[O-])cnc1C	2.3	4.4	–	–	–	1	–	50	2	2.7	-0.76	7.7	1.5	4.1	–	2.8	–	–	–	–
Cc1ncc([N+](=O)[O-])n1CCNC(=O)Cn1ccnc1[N+](=O)[O-]	2.1	2.2	–	–	–	1	–	–	2.4	1.08	-1.03	4.7	0.5	0.54	11	4.3	–	–	–	–
O=C(CCCn1ccnc1[N+](=O)[O-])NCCn1ccnc1	3	4.2	0.33	1.32	6	1.3	4	26	8	–	1.32	24	–	–	–	–	–	–	–	–
O=C(CCCn1ccnc1[N+](=O)[O-])NCCn1ccnc1[N+](=O)[O-]	–	–	–	–	–	–	–	–	> 6	1.54	-1.55	–	0.5	–	3.4	1.7	–	–	0.77	–
O=C(CCn1ccnc1[N+](=O)[O-])NCCCn1ccnc1[N+](=O)[O-]	3.9	3.5	–	–	–	1.2	–	–	6.5	–	-1.55	6.1	–	–	2.5	–	–	–	–	–
Cc1ncc([N+](=O)[O-])n1CCNC(=O)CCn1ccnc1[N+](=O)[O-]	2.9	2.5	–	–	–	0.9	–	–	> 7	0.7	-0.99	5.5	0.6	0.42	12	7.9	–	–	–	–
O=[N+]([O-])c1nccn1CC(O)CNCCBr (centres undefined)	1	1.6	–	–	–	5.9	–	–	20	0.13	–	0.15	–	–	0.18	–	–	–	–	1.1
O=C(CCCn1ccnc1[N+](=O)[O-])NCCn1cncc1[N+](=O)[O-]	>2.1	>1.7	–	–	–	–	–	–	> 30	0.9	-1.55	> 4.2	0.3	0.27	0.8	> 4.7	–	–	–	–
O=C(CCCn1ccnc1[N+](=O)[O-])NCCn1cnc([N+](=O)[O-])c1	–	–	–	–	–	–	–	–	–	>1.1	-1.55	–	–	>0.36	> 15	< 1.6	–	–	–	–

Reference: ChEMBL document CHEMBL1127318, “Hypoxia-selective antitumor agents. 8. Bis(nitroimidazolyl)alkanecarboxamides: a new class of hypoxia-selective cytotoxins and hypoxic cell radiosensitisers” (J Med Chem, 1994)
